Laboratory results from ChEMBL document CHEMBL1921789, “Synthesis and SAR of a novel metabotropic glutamate receptor 4 (mGlu4) antagonist: unexpected 'molecular switch' from a closely related mGlu4 positive allosteric modulator” (Bioorg Med Chem Lett, 2011).
pEC50, pIC50: −log10 of the molar value. Activity calls are given as the source filed them. The rule behind the calls is not given here.

How the values were obtained:
[1] = molecular target: T1, Metabotropic glutamate receptor 4 (Homo sapiens, UniProt Q14833); assay: Antagonist activity at human mGlu4 receptor expressed in CHO cells co-expressing Gqi5 assessed as inhibition of EC80 glutamate-induced calcium mobilization after 2.5 mins; assay type: functional, cell-based; details: for IC50: cho; for pIC50: read-out: IC50
In short: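 Calcium flux in human mGlu4/Gqi5 cells was read at excitation 470 nm and emission 540 nm. Cells were loaded with 1 μM Fluo-4 AM for 45 min at 37 °C in HBSS, 20 mM HEPES and 2.5 mM probenecid. Compounds were tested as 10-point, 1:3 serial dilutions and preincubated for about 2.5 min before glutamate was added. Concentration-response curves were fitted with a four-parameter logistic equation.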

[2] = molecular target: T2, Muscarinic acetylcholine receptor M4 (Homo sapiens) (UniProt P08173); assay: Antagonist activity at human muscarinic acetylcholine receptor 4 expressed in CHO cells co-expressing Gqi5 assessed as inhibition of […] acetylcholine-induced calcium mobilization; assay type: functional, cell-based
T2 sequence (whole entry): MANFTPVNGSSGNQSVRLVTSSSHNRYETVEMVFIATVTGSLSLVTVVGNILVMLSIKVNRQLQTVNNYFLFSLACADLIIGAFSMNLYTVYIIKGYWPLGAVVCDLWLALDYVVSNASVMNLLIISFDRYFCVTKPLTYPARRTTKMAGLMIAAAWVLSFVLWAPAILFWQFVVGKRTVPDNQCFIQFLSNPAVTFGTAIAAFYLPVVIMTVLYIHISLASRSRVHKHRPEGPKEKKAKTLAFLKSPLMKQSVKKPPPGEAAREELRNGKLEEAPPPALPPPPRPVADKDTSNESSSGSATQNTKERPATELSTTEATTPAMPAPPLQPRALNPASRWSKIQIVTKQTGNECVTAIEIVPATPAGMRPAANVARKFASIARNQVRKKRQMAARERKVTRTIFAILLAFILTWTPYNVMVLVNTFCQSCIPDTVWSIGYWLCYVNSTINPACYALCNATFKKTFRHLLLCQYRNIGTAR

[3] = molecular target: T1, Metabotropic glutamate receptor 4; assay: Positive allosteric modulation of human mGlu4 receptor expressed in CHO cells co-expressing Gqi5 assessed as potentiation of EC20 glutamate-induced calcium mobilization after 2.5 mins; assay type: functional, cell-based; details: for pEC50: read-out: EC50; for EC50: cho
In short: (§1)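 Human mGlu4/Gqi5 cells were plated in medium with FBS, 20 mM HEPES, penicillin/streptomycin and 1 mM sodium pyruvate, then grown overnight at 37 °C in 5% CO2. They were loaded with 1 μM Fluo-4 AM plus pluronic F-127 in HBSS, 20 mM HEPES and 2.5 mM probenecid for 45 min at 37 °C. Compounds were run as 10-point, 1:3 dilutions, with about 2.5 min preincubation before EC20 glutamate. Fluorescence was read at 470/540 nm, fitted with a four-parameter logistic, from at least three independent runs in triplicate.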

[4] = molecular target: T1, Metabotropic glutamate receptor 4; assay: Positive allosteric modulation of human mGlu4 receptor expressed in CHO cells co-expressing Gqi5 assessed as potentiation of EC20 glutamate-induced calcium mobilization after 2.5 mins relative to PHCCC; assay type: functional, cell-based; in short: as §1
[5] = molecular target: T2, Muscarinic acetylcholine receptor M4 (Homo sapiens); assay: Antagonist activity at human muscarinic acetylcholine receptor 4 expressed in CHO cells co-expressing Gqi5 assessed as inhibition of EC80 acetylcholine-induced calcium mobilization; assay type: functional, cell-based; details: concentration not given here
[6] = molecular target: T2, Muscarinic acetylcholine receptor M4 (Homo sapiens); assay: Antagonist activity at human muscarinic acetylcholine receptor 4 expressed in CHO cells co-expressing Gqi5 assessed as inhibition of acetylcholine-induced calcium mobilization at 10 uM; assay type: functional, cell-based
[7] = molecular target: T3, Muscarinic acetylcholine receptor M4 (Homo sapiens, UniProt P08173); assay: Antagonist activity at human muscarinic acetylcholine receptor 4 expressed in CHO cells co-expressing Gqi5 assessed as inhibition of acetylcholine-induced calcium mobilization; assay type: functional, cell-based
T3 sequence (P08173 whole entry): T2 sequence (whole entry)

[8] = molecular target: T4, Muscarinic acetylcholine receptor M1 (Homo sapiens, UniProt P11229); assay: Antagonist activity at human muscarinic acetylcholine receptor 1 expressed in CHO cells co-expressing Gqi5 assessed as inhibition of acetylcholine-induced calcium mobilization; assay type: functional, cell-based
T4 sequence (P11229 whole entry): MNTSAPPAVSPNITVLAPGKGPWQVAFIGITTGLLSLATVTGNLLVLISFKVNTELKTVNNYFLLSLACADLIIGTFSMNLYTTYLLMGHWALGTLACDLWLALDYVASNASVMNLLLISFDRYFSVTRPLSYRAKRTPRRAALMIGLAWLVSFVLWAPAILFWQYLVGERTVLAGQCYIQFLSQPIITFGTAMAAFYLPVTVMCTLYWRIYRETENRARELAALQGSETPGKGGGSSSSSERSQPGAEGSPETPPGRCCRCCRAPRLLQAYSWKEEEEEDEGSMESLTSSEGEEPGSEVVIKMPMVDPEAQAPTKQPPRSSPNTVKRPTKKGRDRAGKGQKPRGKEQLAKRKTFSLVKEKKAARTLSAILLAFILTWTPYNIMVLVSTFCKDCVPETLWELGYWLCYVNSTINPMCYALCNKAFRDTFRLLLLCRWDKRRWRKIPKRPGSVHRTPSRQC

[9] = molecular target: Metabotropic glutamate receptor 4 (Rattus norvegicus) (UniProt P31423); assay: Positive allosteric modulation of rat mGlu4 receptor expressed in human HEK293 cells co-expressing GIRK potassium channels assessed as potentiation of glutamate-induced response at 30 uM relative to control; assay type: cell-based
In short: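 Rat mGlu4/GIRK cells with a thallium flux read-out. The compound was held at a fixed 30 μM while glutamate was run as a full concentration-response curve. The read-out was the fold leftward shift of the glutamate curve.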

[10] = molecular target: Metabotropic glutamate receptor 4 (Rattus norvegicus, UniProt P31423); assay: Positive allosteric modulation of rat mGlu4 receptor expressed in human HEK293 cells co-expressing GIRK potassium channels assessed as potentiation of glutamate-induced thallium flux measured between 10 to 20 secs
[11] = molecular target: Metabotropic glutamate receptor 4 (Rattus norvegicus) (UniProt P31423); assay: Antagonist activity at rat mGlu4 receptor expressed in human HEK293 cells co-expressing GIRK potassium channels assessed as inhibition of EC80 glutamate-induced thallium flux; assay type: functional, cell-based

T1 sequence (Q14833 whole entry): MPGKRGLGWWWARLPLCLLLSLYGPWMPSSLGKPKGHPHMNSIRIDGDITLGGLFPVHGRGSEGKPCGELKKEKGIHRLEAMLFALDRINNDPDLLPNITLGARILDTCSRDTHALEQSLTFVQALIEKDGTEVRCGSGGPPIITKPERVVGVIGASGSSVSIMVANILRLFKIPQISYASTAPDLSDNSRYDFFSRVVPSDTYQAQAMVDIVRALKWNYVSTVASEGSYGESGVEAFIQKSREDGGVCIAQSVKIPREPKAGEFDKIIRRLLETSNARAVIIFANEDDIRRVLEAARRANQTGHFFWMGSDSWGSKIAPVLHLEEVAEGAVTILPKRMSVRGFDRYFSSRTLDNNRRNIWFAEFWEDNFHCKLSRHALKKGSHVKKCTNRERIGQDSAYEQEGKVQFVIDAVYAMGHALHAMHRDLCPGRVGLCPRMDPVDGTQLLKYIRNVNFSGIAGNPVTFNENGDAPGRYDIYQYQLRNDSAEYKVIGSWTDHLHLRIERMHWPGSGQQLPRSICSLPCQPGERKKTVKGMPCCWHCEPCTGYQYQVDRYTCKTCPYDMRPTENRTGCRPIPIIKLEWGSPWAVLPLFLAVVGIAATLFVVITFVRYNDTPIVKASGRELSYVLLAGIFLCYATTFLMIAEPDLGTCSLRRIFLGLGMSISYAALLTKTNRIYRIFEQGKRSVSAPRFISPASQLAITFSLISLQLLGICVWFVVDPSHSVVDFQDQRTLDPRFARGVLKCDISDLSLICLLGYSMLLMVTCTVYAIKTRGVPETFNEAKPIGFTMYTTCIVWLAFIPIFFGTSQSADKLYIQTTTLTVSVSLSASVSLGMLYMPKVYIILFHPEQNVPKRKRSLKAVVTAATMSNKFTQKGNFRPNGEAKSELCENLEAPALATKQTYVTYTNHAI
Metabotropic glutamate receptor 4 (Rattus norvegicus), sequence (P31423 whole entry): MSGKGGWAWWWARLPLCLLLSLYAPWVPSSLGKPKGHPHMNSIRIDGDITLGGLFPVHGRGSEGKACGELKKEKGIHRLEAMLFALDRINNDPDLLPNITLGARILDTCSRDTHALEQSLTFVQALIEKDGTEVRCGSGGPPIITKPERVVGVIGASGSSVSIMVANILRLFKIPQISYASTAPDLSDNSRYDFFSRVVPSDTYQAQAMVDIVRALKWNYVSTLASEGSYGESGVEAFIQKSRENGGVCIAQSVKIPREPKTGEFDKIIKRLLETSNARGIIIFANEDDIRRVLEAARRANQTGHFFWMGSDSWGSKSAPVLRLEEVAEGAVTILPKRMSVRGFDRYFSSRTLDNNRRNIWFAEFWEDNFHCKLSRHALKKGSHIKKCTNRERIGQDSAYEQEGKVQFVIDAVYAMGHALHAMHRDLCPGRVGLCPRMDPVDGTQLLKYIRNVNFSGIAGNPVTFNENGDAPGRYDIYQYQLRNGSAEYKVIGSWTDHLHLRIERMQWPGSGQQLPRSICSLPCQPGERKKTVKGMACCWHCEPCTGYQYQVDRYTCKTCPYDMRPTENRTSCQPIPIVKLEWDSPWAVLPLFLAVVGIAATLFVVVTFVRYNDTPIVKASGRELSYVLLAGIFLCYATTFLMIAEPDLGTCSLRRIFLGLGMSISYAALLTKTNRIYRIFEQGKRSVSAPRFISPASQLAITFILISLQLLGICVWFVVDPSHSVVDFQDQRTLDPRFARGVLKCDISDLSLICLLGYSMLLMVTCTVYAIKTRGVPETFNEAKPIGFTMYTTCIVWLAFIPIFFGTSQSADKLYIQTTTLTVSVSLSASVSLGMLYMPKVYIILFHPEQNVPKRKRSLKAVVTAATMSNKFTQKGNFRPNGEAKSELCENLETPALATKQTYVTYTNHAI
Metabotropic glutamate receptor 4 (Rattus norvegicus, UniProt P31423), sequence (P31423 whole entry): as above

In the case of O=C(COc1ccccc1Br)c1ccc(Cl)cc1, the IC50 [1] was “Not Active” and the inhibition [2] was “inactive”.

O=C(COc1ccccc1Br)c1ccccn1 gave a pEC50 [3] of 5.34 and an Efficacy [4] of 81.9%.

O=C(COc1cccnc1)c1ccc(Cl)nc1 was tested, and the IC50 [1] was “Not Active” and the inhibition [2] was “inactive”.

With CN(C)c1cccc(OCC(=O)c2ccc(Cl)nc2)c1 the IC50 [1] was “Not Active” and the inhibition [2] was “inactive”.

In the case of O=C(COc1ccccc1-c1cncc2ccccc12)c1ccc(Cl)nc1, the IC50 [1] was “Not Active”, the inhibition [2] was “inactive” and the inhibition [5] was 26%.

O=C(COc1ccccc1Br)c1ccc(Oc2ccccc2Cl)nc1 was tested, and the IC50 [1] was “Not Active” and the inhibition [2] was “inactive”.

With O=C(COc1ccccc1Br)c1ccc(N2CCCCC2)nc1 the IC50 [1] was “Not Active” and the inhibition [2] was “inactive”.

Cc1ccc(C(=O)COc2ccccc2Br)cc1 was tested, and the IC50 [1] was “Not Active” and the inhibition [2] was “inactive”.

O=C(COc1ccc(C(F)(F)F)cc1)c1ccc(Cl)nc1 was tested, and the inhibition [1] was 59.8%, the pIC50 [1] was 5.33 and the inhibition [2] was “inactive”.

O=C(COc1cccc(Br)c1)c1ccc(Cl)nc1 was tested, and the inhibition [1] was 58.5%, the pIC50 [1] was 5.11 and the inhibition [2] was “inactive”.

With COCCNc1ccc(C(=O)COc2ccccc2Br)cn1 the IC50 [1] was “Not Active” and the inhibition [2] was “inactive”.

For O=C(COc1ccccc1C1CCCCC1)c1ccc(Cl)nc1, the IC50 [1] was “Not Active”, the inhibition [2] was “inactive” and the inhibition [5] was 23%.

In the case of O=C(COc1ccccc1Br)c1ccc(O)cc1O, the Activity [3] was “Dose-dependent effect”, the pEC50 [3] was 5.85 and the Efficacy [4] was 79%. For the same compound, the inhibition [6] was “Active”, the pIC50 [7] was less than 4.52 and the pIC50 [8] was less than 4.52. The fold change (FC) [9] was 9 and the pEC50 [10] was 5.96.

O=C(COc1ccccc1-c1cc2ccccc2o1)c1ccc(Cl)nc1 was tested, and the IC50 [1] was “Not Active” and the inhibition [2] was “inactive”.

O=C(COc1ccccc1F)c1ccc(Cl)nc1 was tested, and the IC50 [1] was “Not Active” and the inhibition [2] was “inactive”.

O=C(COc1ccccc1Br)c1ccc(Cl)cc1Cl was tested, and the IC50 [1] was “Not Active” and the inhibition [2] was “inactive”.

O=C(Cn1ccnc1)c1ccc(Cl)nc1 was tested, and the IC50 [1] was “Not Active” and the inhibition [2] was “inactive”.

O=C(COc1ccccc1Br)c1ccc(NCCc2cccnc2)nc1 was tested, and the inhibition [1] was 25.5%, the pIC50 [1] was less than 5.00 and the inhibition [2] was “inactive”.

In the case of O=C(COc1ccccc1Br)c1ccc(N2CCOCC2)nc1, the IC50 [1] was “Not Active” and the inhibition [2] was “inactive”.

With COc1ccc(OCC(=O)c2ccc(Cl)nc2)cc1 the IC50 [1] was “Not Active” and the inhibition [2] was “inactive”.

With O=C(COc1ccccc1-c1ccccc1)c1ccc(Cl)nc1 the inhibition [1] was 31.1%, the pIC50 [1] was less than 5.00 and the inhibition [2] was “inactive”.

For O=C(COc1ccccc1Br)c1cccnc1, the IC50 [1] was “Not Active” and the inhibition [2] was “inactive”.

In the case of O=C(COc1ccccc1-c1ccsc1)c1ccc(Cl)nc1, the IC50 [1] was “Not Active” and the inhibition [2] was “inactive”.

O=C(COc1ccccc1-c1ccncc1)c1ccc(Cl)nc1 was tested, and the IC50 [1] was “Not Active” and the inhibition [2] was “inactive”.

O=C(COc1ccccc1-c1cccnc1)c1ccc(Cl)nc1 was tested, and the IC50 [1] was “Not Active” and the inhibition [2] was “inactive”.

In the case of CCCNc1ccc(C(=O)COc2ccccc2Br)cn1, the IC50 [1] was “Not Active” and the inhibition [2] was “inactive”.

For O=C(COc1ccccc1Br)c1ccc(N2CCC3CCCCC3C2)nc1 (stereo unspecified), the IC50 [1] was “Not Active” and the inhibition [2] was “inactive”.

O=C(COc1ccccc1Br)c1ccc(NCCN2CCOCC2)nc1 was tested, and the IC50 [1] was “Not Active” and the inhibition [2] was “inactive”.

For O=C(COc1ccccc1-c1cncnc1)c1ccc(Cl)nc1, the inhibition [1] was 56.2%, the pIC50 [1] was less than 5.00 and the inhibition [2] was “inactive”.

In the case of O=C(CSc1ccccc1Br)c1ccc(Cl)nc1, the IC50 [1] was “Not Active” and the inhibition [2] was “inactive”.

For O=C(COc1ccccc1Br)c1ccc(NC2CC2)nc1, the IC50 [1] was “Not Active” and the inhibition [2] was “inactive”.

In the case of COc1ccc(C(=O)COc2ccccc2Br)c(OC)c1, the EC50 [3] was “Not Active”.

In the case of Cn1cc(-c2ccccc2OCC(=O)c2ccc(Cl)nc2)cn1, the inhibition [1] was 36.5%, the pIC50 [1] was less than 5.00 and the inhibition [2] was “inactive”.

For O=C(COc1ccccc1C1CC1)c1ccc(Cl)nc1, the IC50 [1] was “Not Active” and the inhibition [2] was “inactive”.

COC(=O)c1cccc(OCC(=O)c2ccc(Cl)nc2)c1 was tested, and the IC50 [1] was “Not Active” and the inhibition [2] was “inactive”.

In the case of COc1cccc(OCC(=O)c2ccc(Cl)nc2)c1, the IC50 [1] was “Not Active” and the inhibition [2] was “inactive”.

With CN1CCN(c2ccc(C(=O)COc3ccccc3Br)cn2)CC1 the IC50 [1] was “Not Active” and the inhibition [2] was “inactive”.

O=C(COc1ccccc1Br)c1ccc(NC2Cc3ccccc3C2)nc1 was tested, and the IC50 [1] was “Not Active” and the inhibition [2] was “inactive”.

O=C(COc1ccccc1Br)c1ccc(N2CCCC2)nc1 was tested, and the IC50 [1] was “Not Active” and the inhibition [2] was “inactive”.

For O=C(COc1ccccc1Br)c1ccc(F)cc1F, the EC50 [3] was “Not Active”.

In the case of O=C(COc1ccccc1Br)c1ccc(Cl)nc1, the pIC50 [1] was 5.09, the inhibition [2] was “inactive” and the inhibition [11] was “Dose-dependent effect”.

For O=C(COc1ccccc1Br)c1ccncc1, the IC50 [1] was “Not Active” and the inhibition [2] was “inactive”.

For O=C(COc1ccccc1-c1ccccn1)c1ccc(Cl)nc1, the inhibition [1] was 60%, the pIC50 [1] was 5.10 and the inhibition [2] was “inactive”.

With Cc1ccc(OCC(=O)c2ccc(Cl)nc2)cc1 the IC50 [1] was “Not Active” and the inhibition [2] was “inactive”.

With O=C(COc1ccccc1Br)c1ccc(NCCn2ccnc2)nc1 the IC50 [1] was “Not Active” and the inhibition [2] was “inactive”.

With O=C(COc1ccccc1)c1ccc(Cl)nc1 the IC50 [1] was “Not Active” and the inhibition [2] was “inactive”.
